# High-throughput results as filed in PubChem BioAssay.
# CHOP inh: blocks CHOP induction under ER stress; CHO-K1 CHOP-promoter luciferase, tunicamycin-induced, 15-18 h; inhibition, % at 10 µM; 3.8% of 220,000 active; AID 2732;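 active = compounds that reduced the stress-induced luciferase reporter signal by more than about 70% of percent inhibition, limit read from the data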;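 also: 0% = tunicamycin plus vehicle and 100% = wells without tunicamycin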
# Jurkat NFkB inh: inhibitors of the PMA/ionomycin-induced NF-kB reporter in Jurkat cells. PMA/ionomycin-induced NF-kB luciferase reporter, luminescence. 0.53% of 330,000 active. inhibition, % at 4 µM. AID 435003; in the data active = inhibition above about 50%
# 697 NFkB inh: lowers PMA/ionomycin-induced NF-kB signal in 697 B cells. inhibition, % at 4 µM. 697 B-cell NF-kB luciferase reporter, 16 h. 0.33% of 330,000 active; in the data active = inhibition above about 35%
# CHOP UPR activ: apoptotic UPR (CHOP) activation. CHO-CHOP luciferase reporter, luminescence; percent of tunicamycin response over DMSO baseline. activation, % at 10 µM. 0.34% of 330,000 active. AID 449763;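 active = at 10 µM dose, activation of 40% or more, normalized to positive control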;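 also: 100% = tunicamycin at 10 µg/mL and 0% = DMSO alone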
#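 Assay system: CHO cells with stable CHOP pathway luciferase reporter; Buffer or medium: F12 plus 10% serum; Times: 16-18 h cell attachment, then 6 h compound exposure, 37 °C; Signal: luciferase luminescence; Read-out basis: percent activation relative to tunicamycin control; Control set: tunicamycin high control, DMSO low control.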
# XBP1 UPR activ: activators of adaptive arm of unfolded protein response (XBP1) | CHO-XBP1 luciferase reporter, IRE1-XBP1 UPR activation, luminescence; percent of tunicamycin response, DMSO as zero | activation, % at 20 µM | 0.33% of 330,000 active | AID 463104;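 active = versus positive control, 20 µM dose yields 30% or more activation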;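 also: 100% = tunicamycin at 10 µg/mL and 0% = DMSO only wells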
#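 Material – CHO cell line with stable XBP1 luciferase reporter · Buffer or medium – F12 plus 10% FBS · Compound – single point, 20 µM final compound, 1% DMSO · Schedule – 16-18 h cell attachment at 37 °C, then 6 h compound exposure · Signal – Steady-Glo luminescence read · Benchmarks – high control tunicamycin 10 µg/mL final, low control DMSO vehicle only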
# Jurkat NFkB conf: inhibitors of the PMA/ionomycin-induced NF-kB reporter in Jurkat cells, retest; shares compounds with Jurkat NFkB inh; Jurkat NF-kB luciferase, 16 h; inhibition, % at 4 µM; 27% of 2,700 active; AID 435020;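 active = inhibition reaching about 45% at 4 µM in either replicate, limit read from the data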;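 also: plate controls were PMA/ionomycin stimulated DMSO wells for no effect and unstimulated DMSO wells for full effect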
# Starred values were filed as active, the others as inactive; . = no result given. Shown is part of a subset that was picked to be rich in hits.
SMILES,CHOP inh,Jurkat NFkB inh,697 NFkB inh,CHOP UPR activ,XBP1 UPR activ,Jurkat NFkB conf
C/C(=N\Nc1ccc2nncn2n1)c1ccccn1,56,55*,-22,-3,-2,32
CCOc1ccc2nc(NCCNC(=O)C3CC3)c(C)cc2c1,.,-18,-2,-2,0,.
COCCNC(=O)CSc1n[nH]c(=O)n1CCc1ccccc1,.,-5,-20,1,0,.
CC(=O)Nc1cc[n+](C(C)C(=O)c2ccc(Br)cc2)cc1 (centres undefined),-13,20,-11,0,-3,.
O=C(N/N=C/c1ccc(OC2CSC2)cc1)c1ccc(CN2CCOCC2)cc1,14,13,17,1,-2,.
Cc1cc(C)c2nc(C)cc(N/N=C/c3ccc(O)cc3)c2c1,.,98*,-7,15,3,81*
Cc1ccc(C)c(CSc2nc3[nH]ncc3c(=O)[nH]2)c1,40,66*,-30,-3,-3,46
Cc1ccc(CNC(=O)Cc2ccc(-c3ccccc3)cc2)cc1,4,63*,21,-1,2,17
Cc1ccc(C)c(NC(=O)C(Sc2nc3ccccc3c(=O)n2CC(C)C)c2ccccc2)c1 (centres undefined),-42,65*,-16,3,-3,6
O=C(Nc1cc([N+](=O)[O-])ccc1C(=O)NCCN1CCOCC1)c1ccccc1,.,-3,-30,0,-3,.
COc1ccc2nc(Nc3ccccc3)sc2c1,24,-186,-132,0,3,-117
O=C(NC1CCN(Cc2ccccc2)CC1)c1ccc(S(=O)(=O)NCc2ccco2)cc1,7,51*,-34,0,-2,10
CC(C)C[C@@H](C(=O)O)N(Cc1cccc(CN([C@@H](CC(C)C)C(=O)O)S(C)(=O)=O)c1)S(C)(=O)=O,.,-28,-26,-4,-3,.
Cc1nn(-c2ccccc2)c(Cl)c1/C=N/NC(=O)OC(C)(C)C,-1,-77,-81,3,5,.
O=C(COC(=O)c1cc(S(=O)(=O)N2CCCC2)ccc1O)Nc1ccc(F)cc1F,.,70*,18,3,-3,25
Cc1ccc(CN2CCCCC2C(=O)Nc2ccc(Oc3cccnc3)cc2)o1 (centres undefined),.,69*,-20,3,-5,6
Cc1cc(C(=O)COc2cccnc2[N+](=O)[O-])c(C)n1-c1ccccc1,75*,65*,-7,-10,-5,18
CCC(C)n1c(=S)[nH]c2ccccc2c1=O (centres undefined),14,3,-13,-3,-1,.
O=C(c1ccccc1)c1cc([N+](=O)[O-])ccc1N1CCCC1,21,10,-15,-1,-1,.
CO/N=C/C(=N\Nc1ccc(C)cc1)C(=O)c1ccc(OC)cc1,.,51*,-6,0,7,33
COc1ccc(NC(=O)C(=S)NC2CCCCC2)cc1,-10,-156,-141,8,5,-49
CCOC(=O)CSC1=C(C#N)C(c2ccc(C)s2)CC(=O)N1 (centres undefined),.,57*,5,0,2,49*
CN1CCN(c2ccc([N+](=O)[O-])cc2C(=O)c2ccc(Br)cc2)CC1,5,73*,-31,-3,2,26
O=C(N/N=C/c1ccc([N+](=O)[O-])s1)c1ccncc1,-28,26,1,0,3,.
COc1ccc(S(=O)(=O)NNC(=O)Nc2ccc(F)cc2F)c(OC)c1,.,-10,4,1,-1,.
SMILES,CHOP inh,Jurkat NFkB inh,697 NFkB inh,CHOP UPR activ,XBP1 UPR activ,Jurkat NFkB conf
Cc1cc(CN2CCC(N3CCC(C(=O)NC4CC4)CC3)CC2)cc(C)c1O,.,-4,28,0,-3,.
CCOC(=O)c1c(CSc2nc(C)cc(C)c2C#N)n(C)c2cc(Br)c(OC(C)=O)cc12,1,5,-24,1,4,.
CCN1/C(=C/C=C/c2oc3ccc4ccccc4c3[n+]2CC)Oc2ccc3ccccc3c21,70*,92*,-24,13,-2,42
COC(=O)C(Cc1c[nH]c2ccccc12)NC(=O)C1CC1 (centres undefined),.,-6,1,-1,6,.
CC(CCc1ccccc1)NC(=O)c1ccccc1 (centres undefined),22,-22,6,-3,2,.
CCOC(=O)/C=C/C(=O)Nc1ccc(S(=O)(=O)Nc2c(C)cc(C)cc2C)cc1,34,0,11,1,0,.
O=C(O)CC(NC(=O)/C(=C/c1ccccc1)NC(=O)c1ccccc1)c1ccccc1 (centres undefined),.,-16,-10,-2,-2,.
Cc1nn(-c2ccccc2)c(C)c1/C=N/NC(=O)c1cc(C2CC2)[nH]n1,25,-6,11,1,6,.
COc1ccc(Cl)cc1NC(=O)CN(C)C(=O)c1cn(-c2ccccc2)nc1-c1cccnc1,.,-5,-2,-1,-4,.
COC(=O)CSc1nsc(SCC(=O)OC)n1,10,62*,-46,-2,2,10
Cc1cccc(-n2ncc3c(NC4CCCCC4)ncnc32)c1,67,-156,-235,5,7,-148
O=S1(=O)CCOCCCN1Cc1ccccc1F,.,11,4,1,1,.
Cc1ccc2oc(-c3ccc(C)c(NC(=S)NC(=O)c4cccs4)c3)nc2c1,5,-170,-226,5,1,-86
C=CCNc1nc(-c2ccc([N+](=O)[O-])cc2)cs1,-34,-112,-174,4,3,.
CCOC(=O)/C=c1\s/c(=C\c2ccc(C#N)cc2)c(=O)n1CC(=O)NCc1ccco1,-2,-6,-10,-1,1,.
Cc1ccc(NC2=C(Cl)C(=O)c3ccccc3C2=O)cc1,7,.,.,.,.,.
Cc1ccc(C(=O)c2cc([N+](=O)[O-])ccc2N2CCCCC2)cc1C,17,63*,-34,1,4,42
Cn1cccc1/C=C1\SC(=Nc2ccc(O)cc2)NC1=O,-93,56*,-52,3,18,8
CC(C)(C)OC(=O)NCC1CCC(C(=O)NC[C@H](CC(=O)O)c2ccc(Cl)cc2)CC1 (some centres undefined),.,-17,-11,-2,4,.
O=C(N1CCN(c2ccccn2)CC1)N1c2ccccc2Sc2ccccc21,.,68*,-30,1,8,24
CCc1nn2c(=O)cc(CSCC(=O)Nc3ccccc3Cl)nc2s1,.,4,6,-1,-2,.
COc1ccc(C2CC(c3ccc4ccccc4c3)=NN2C(=O)COC(=O)C2CCC(=O)N2)cc1 (centres undefined),31,-196,-169,5,6,-133
